In general, pIC50 refers to the IC50 on a negative log10 scale, so that one unit is a factor of ten. A higher pIC50 goes with a small IC50.

We go through twelve molecules from ChEMBL document CHEMBL2429863, “Cytotoxic deoxybenzoins and diphenylethylenes from Arundina graminifolia” (J Nat Prod, 2013).

pIC50: −log10 of the molar value. Some results are limits rather than exact numbers.

Holding throughout (type): functional, cell-based
In one assay the test system is PC-3. The experiment in a line: Cytotoxicity against human PC3 cells after 48 hrs by MTT assay. The conditions noted are these: PC-3, 48 h. The gist of the method:
(§1)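 Tumor cells from ATCC, grown in RPMI1640 or DMEM with 10% FBS at 37 °C, 5% CO2. Adherent cells plated and allowed to attach 12 h; suspension cells seeded just before dosing at 1 × 10^5 cells/mL. Compounds at various concentrations in triplicate for 48 h; paclitaxel positive control. MTT added for 4 h at 37 °C, then lysis with 20% SDS–50% DMF; formazan read colorimetrically.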
For orientation: Tetrazolium assays rely on reduction of a dye to a coloured formazan, in cell work by metabolically active cells.

The subject of a further assay is A549. The experiment in a line: Cytotoxicity against human A549 cells after 48 hrs by MTT assay. The conditions noted are these: A549, 48 h. The gist of the method: as §1
Another assay concerns MCF7. The experiment in a line: Cytotoxicity against human MCF7 cells after 48 hrs by MTT assay. The conditions noted are these: MCF7, 48 h. The gist of the method:
as §1

Assay [1] is described as follows: Cytotoxicity against human SH-SY5Y cells after 48 hrs by MTT assay. The gist of the method: as §1
The next assay relates to NB-4. In words: Cytotoxicity against human NB4 cells after 48 hrs by MTT assay. The settings on record: NB-4, 48 h. The gist of the method: as §1

On to `CC(C)CCC(=O)c1c(O)cc(CC(=O)c2ccccc2)cc1O`, for which the pIC50 is 5.17 in the assay on PC-3; 5.28 in the assay on A549; 5.26 in the assay on MCF7; 5.49 in assay [1]; 5.68 with NB-4.

Consider `COc1ccc(C(=O)Cc2cc(O)c(C(=O)CCC(C)C)c(O)c2)cc1`, for which the pIC50 (in the assay with PC-3; with A549; in the assay on MCF7; in assay [1]; in the assay on NB-4) was less than 5.00 each time.

As to `CC(C)c1cc(=O)c2c(O)cc(CC(=O)c3ccccc3)cc2o1`, the negative-log IC50 (pIC50) (in the assay with PC-3; in the assay with A549; in the assay on MCF7; in assay [1]; with NB-4) was less than 5.00 throughout.

Consider `CC(=O)Oc1cc(CC(=O)c2ccccc2)cc2oc(C(C)C)cc(=O)c12`, for which the pIC50 (with PC-3; with A549; in the assay on MCF7; in assay [1]; in the assay with NB-4) was less than 5.00 throughout.

Take `OCCc1c(O)cc(/C=C/c2cc(O)cc(O)c2)cc1O`: the pIC50 with PC-3 was 5.25; in the assay on A549 it was 5.09; with MCF7 it was 5.19; in assay [1], 5.11; with NB-4, 5.26.

With `COc1cc(/C=C/c2cc(O)cc(O)c2)cc(O)c1CCO`, the pIC50 in the assay with PC-3 is 5.66; in the assay with A549, 5.19; in the assay with MCF7, 5.28; in assay [1], 5.35; in the assay on NB-4 it was 5.48.

As to `COc1cc(/C=C/c2cc(O)c(CCO)c(O)c2)cc(OC)c1`, the pIC50 in the assay with PC-3 is 5.06; in the assay with A549 it was 5.26; in the assay with MCF7, 5.23; in assay [1], 5.21; in the assay with NB-4, 5.32.

In the case of `COc1ccc(C(=O)Cc2cc(O)c3c(c2)OC(C)(C)CC3=O)cc1`, the pIC50 (in the assay with PC-3; in the assay on A549; in the assay on MCF7; in assay [1]; with NB-4) was less than 5.00 throughout.

Turning to `COc1ccc(C(=O)Cc2cc(OC)c3c(c2)OC(C)(C)CC3=O)cc1`, the pIC50 is less than 5.00 with PC-3; 5.19 with A549; 5.07 in the assay on MCF7; less than 5.00 in assay [1]; less than 5.00 in the assay with NB-4.

For `COc1ccc(C(=O)Cc2cc(O)c3c(c2)OCC(C)=CC3=O)cc1`, the pIC50 (in the assay with PC-3; with A549; in the assay on MCF7; in assay [1]; in the assay on NB-4) was less than 5.00 in each case.

For `CC1=CC(=O)c2c(O)cc(CC(=O)c3ccc(O)cc3)cc2OC1`, the pIC50 with PC-3 is 5.47; in the assay with A549 it was 5.66; in the assay with MCF7, 5.27; in assay [1] it was 5.74; in the assay on NB-4, 5.12.

On to `CC(=O)O[C@H]1C(=O)[C@@]2(C)[C@H]([C@H](OC(=O)c3ccccc3)[C@]3(O)C[C@H](OC(=O)[C@H](O)[C@@H](NC(=O)c4ccccc4)c4ccccc4)C(C)=C1C3(C)C)[C@]1(OC(C)=O)CO[C@@H]1C[C@@H]2O` [PACLITAXEL], for which the pIC50 in assay [1] is 6.70.
